For nine molecules, IC50, IC70 and inhibition results are on record in ChEMBL document CHEMBL1143177, “Antitumor effects of curcumin and structurally beta-diketone modified analogs on multidrug resistant cancer cells” (Bioorg Med Chem Lett, 2008).

pIC50: −log10 of the molar value.

One experiment concerns MCF7. The experiment in a line: Growth inhibition of human MCF7 cells after 72 hrs by MTS assay. Conditions: MCF7, 72 h. In general terms: Formazan colour is commonly taken as a measure of viable cells.
The test system of another experiment is MCF7R. The experiment in a line: Growth inhibition of human multidrug-resistant MCF7R cells after 72 hrs by MTS assay.
Experiment [1] is described as follows: Growth inhibition of human HA22T/VGH cells after 72 hrs by MTS assay.
For experiment [2], the target named is Transcription factor p65 (Homo sapiens) (UniProt Q04206). Nature of the experiment: Reduction in DNA binding activity of NF-kappaB p65 subunit in human HA22T/VGH cells after 1.5 hrs relative to control. The class given is cell-based. Conditions: concentration not given here. The gist of the method:
(§1)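 HA22T/VGH cells, which have constitutively active NF-κB, were exposed to compounds at 20 µM for 1.5 or 4 h. DNA-binding activity of the NF-κB p65 subunit was measured and expressed as percent of untreated control.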

The target is the same in experiment [3]. The experiment in a line: Reduction in DNA binding activity of NF-kappaB p65 subunit in human HA22T/VGH cells after 4 hrs relative to control. The format is cell-based. Conditions: concentration not given here. The procedure, abridged:
as §1

Transcription factor p65 (Homo sapiens), sequence (Q04206 whole entry): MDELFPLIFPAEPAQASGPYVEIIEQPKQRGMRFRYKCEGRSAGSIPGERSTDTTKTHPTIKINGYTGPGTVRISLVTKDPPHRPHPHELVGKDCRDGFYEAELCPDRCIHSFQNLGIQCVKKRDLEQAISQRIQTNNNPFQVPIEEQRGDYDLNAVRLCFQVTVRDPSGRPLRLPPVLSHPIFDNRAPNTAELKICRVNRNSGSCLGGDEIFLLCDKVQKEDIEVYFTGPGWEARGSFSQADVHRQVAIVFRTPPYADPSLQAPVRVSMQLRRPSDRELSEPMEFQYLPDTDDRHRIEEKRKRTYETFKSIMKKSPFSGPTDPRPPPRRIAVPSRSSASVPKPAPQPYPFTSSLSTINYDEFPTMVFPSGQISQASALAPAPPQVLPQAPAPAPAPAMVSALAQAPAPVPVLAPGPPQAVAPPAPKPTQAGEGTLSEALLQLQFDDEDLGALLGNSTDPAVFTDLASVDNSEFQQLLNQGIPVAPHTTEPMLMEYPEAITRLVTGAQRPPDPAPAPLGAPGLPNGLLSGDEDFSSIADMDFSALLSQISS

In the case of `CO/N=C(\C=C\c1ccc(O)c(OC)c1)CC(/C=C/c1ccc(O)c(OC)c1)=N/OC`, the negative-log IC50 (pIC50) with MCF7 was 4.44; with MCF7R, 4.41; in experiment [1], 4.48. In addition, the concentration for an effect of 70% (IC70) in the experiment with MCF7 was determined as 43.4 µM; in the experiment with MCF7R, 52.8 µM; in experiment [1], 40.4 µM.
As to `COc1cc(/C=C/C(=O)/C=C(/C=C/c2ccc(O)c(OC)c2)NCc2ccccc2)ccc1O`, the negative logarithm of the IC50 (pIC50) (in the experiment on MCF7; in the experiment with MCF7R; in experiment [1]) was less than 4.00 each time. The IC70 (in the experiment with MCF7; with MCF7R; in experiment [1]) was more than 100 µM in each case.
As for `CCNC(=C\C(=O)/C=C/c1ccc(O)c(OC)c1)/C=C/c1ccc(O)c(OC)c1`, the pIC50 in the experiment on MCF7 was 4.03; in the experiment with MCF7R, 4.17; in experiment [1], 4.58. The IC70 with MCF7 was more than 100 µM; with MCF7R, 88.8 µM; in experiment [1], 64.4 µM.
In the case of `COc1cc(/C=C/C(=O)/C=C(/C=C/c2ccc(O)c(OC)c2)NC(C)C)ccc1O`, the negative-log IC50 (pIC50) with MCF7 is 4.15; in the experiment on MCF7R, 4.30; in experiment [1], 4.58. The figures for the IC70 (in the experiment with MCF7; in the experiment on MCF7R; in experiment [1]) were 93.5 µM, 79.5 µM and 29.8 µM, respectively.
As to `COc1cc(/C=C/C(=O)/C=C(/C=C/c2ccc(O)c(OC)c2)NC(C)c2ccccc2)ccc1O` (stereo unspecified), the pIC50 (with MCF7; in the experiment with MCF7R; in experiment [1]) was less than 4.00 throughout. Besides, the IC70 (in the experiment with MCF7; with MCF7R; in experiment [1]) was more than 100 µM each time.
In the case of `COc1cc(/C=C/C(CC(/C=C/c2ccc(O)c(OC)c2)=N/OCc2ccccc2)=N\OCc2ccccc2)ccc1O`, the pIC50 is 5.15 in the experiment with MCF7, 5.03 in the experiment with MCF7R and 5.23 in experiment [1]. Also, the IC70 with MCF7 came to 9.2 µM; in the experiment on MCF7R it was 12.9 µM; in experiment [1] it was 8.4 µM. The inhibition in experiment [2] worked out at 33.7%; in experiment [3], 64.3%.
In the case of `COc1cc(/C=C/C(=O)/C=C(N)/C=C/c2ccc(O)c(OC)c2)ccc1O`, the pIC50 in the experiment on MCF7 was 4.30; in the experiment with MCF7R, 4.26; in experiment [1] it was 4.48. Also, the values for the IC70 (with MCF7; in the experiment on MCF7R; in experiment [1]) were 68.1 µM, 81.8 µM and 41.1 µM, respectively.
On to `COc1cc(/C=C/c2cc(/C=C/c3ccc(O)c(OC)c3)on2)ccc1O`, for which the pIC50 with MCF7 is 4.88; in the experiment with MCF7R, 4.92; in experiment [1], 4.89. Moreover, the IC70 came out at 23.2 µM in the experiment on MCF7, 24.7 µM in the experiment on MCF7R and 18.3 µM in experiment [1].
As to `COc1cc(/C=C/C(=O)CC(=O)/C=C/c2ccc(O)c(OC)c2)ccc1O` [CURCUMIN], the negative-log IC50 (pIC50) in the experiment on MCF7 is 4.53; in the experiment on MCF7R it was 4.58; in experiment [1], 4.76. Besides, the concentration for an effect of 70% (IC70) in the experiment with MCF7 came to 51.7 µM; in the experiment on MCF7R, 46.2 µM; in experiment [1], 24.6 µM.

As a reminder, the pIC50 is the IC50 on a negative log10 scale, so that one unit is a factor of ten. Read a high pIC50 as a small IC50. For orientation: IC70 means the point of the concentration-response curve where the effect stands at 70%. A higher IC70 goes with a need for much substance. One may read the inhibition as the drop in the measured response relative to a control, in per cent. Lower therefore signals a response near the control.
